Measured values reported in ChEMBL document CHEMBL1129750, “Bicyclic N-hydroxyurea inhibitors of 5-lipoxygenase: pharmacodynamic, pharmacokinetic, and in vitro metabolic studies characterizing N-hydroxy-N-(2,3-dihydro-6-(phenylmethoxy)-3-benzofuranyl)urea” (J Med Chem, 1996).
The source made the active and inactive calls. The calls are words filed in the database; no cut-off is given here.

Experiments:
[1] = target: T1, Polyunsaturated fatty acid 5-lipoxygenase (Rattus norvegicus, UniProt P12527); test: Inhibitory activity against rat 5-lipoxygenase by using continuous oxygen consumption assay.
T1 sequence (P12527 whole entry): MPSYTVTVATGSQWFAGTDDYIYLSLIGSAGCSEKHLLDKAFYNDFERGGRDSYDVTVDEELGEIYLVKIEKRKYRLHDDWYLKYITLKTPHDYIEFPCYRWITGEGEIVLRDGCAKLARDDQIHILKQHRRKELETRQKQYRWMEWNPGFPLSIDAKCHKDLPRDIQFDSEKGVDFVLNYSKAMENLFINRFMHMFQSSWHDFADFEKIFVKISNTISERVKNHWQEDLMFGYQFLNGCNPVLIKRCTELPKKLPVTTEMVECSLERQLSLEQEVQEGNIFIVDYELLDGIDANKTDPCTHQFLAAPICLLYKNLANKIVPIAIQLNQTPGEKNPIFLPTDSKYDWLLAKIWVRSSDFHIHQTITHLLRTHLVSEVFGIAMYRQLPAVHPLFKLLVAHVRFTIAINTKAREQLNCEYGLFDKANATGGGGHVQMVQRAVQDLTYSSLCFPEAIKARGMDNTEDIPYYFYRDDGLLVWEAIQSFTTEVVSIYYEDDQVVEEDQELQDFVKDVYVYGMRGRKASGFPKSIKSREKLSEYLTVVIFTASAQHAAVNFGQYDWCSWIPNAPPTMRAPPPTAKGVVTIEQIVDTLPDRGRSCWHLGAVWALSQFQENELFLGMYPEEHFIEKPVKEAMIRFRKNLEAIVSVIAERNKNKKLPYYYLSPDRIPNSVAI
How it was run: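 Semipurified cytosolic 5-LO from rat basophilic leukemia (RBL-1) cells; continuous oxygen-electrode assay of oxygen consumption; IC50.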

[2] = target: T2, Polyunsaturated fatty acid 5-lipoxygenase (Mus musculus) (UniProt P48999); test: Inhibition of leukotriene formation in A-23187-stimulated mouse whole blood using […] ex vivo, activity expressed as percent of control.; format: functional, tissue-based; set-up: scale not given: the % may be the effect or the level left
T2 sequence (whole entry): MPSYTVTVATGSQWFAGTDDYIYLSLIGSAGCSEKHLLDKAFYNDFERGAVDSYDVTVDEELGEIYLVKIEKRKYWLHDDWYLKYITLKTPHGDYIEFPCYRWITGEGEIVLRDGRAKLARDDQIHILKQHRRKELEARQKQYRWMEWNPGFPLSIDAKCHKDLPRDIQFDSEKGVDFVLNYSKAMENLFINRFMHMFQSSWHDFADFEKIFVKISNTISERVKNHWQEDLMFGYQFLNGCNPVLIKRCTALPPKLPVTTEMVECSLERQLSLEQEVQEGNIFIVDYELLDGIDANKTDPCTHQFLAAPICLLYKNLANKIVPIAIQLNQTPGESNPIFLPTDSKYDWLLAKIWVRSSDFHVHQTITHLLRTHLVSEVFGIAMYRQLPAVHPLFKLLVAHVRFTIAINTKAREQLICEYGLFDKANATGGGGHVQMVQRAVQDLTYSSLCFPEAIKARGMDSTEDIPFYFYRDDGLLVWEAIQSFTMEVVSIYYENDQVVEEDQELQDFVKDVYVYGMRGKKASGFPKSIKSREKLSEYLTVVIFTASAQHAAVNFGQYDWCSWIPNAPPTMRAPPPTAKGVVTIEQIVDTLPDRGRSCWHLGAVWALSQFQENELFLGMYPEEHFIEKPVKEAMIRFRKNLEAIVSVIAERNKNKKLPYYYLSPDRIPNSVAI

Mus musculus [3] = test: Compound was tested to inhibit Leukotriene formation in mouse sensitized with 1BD8 cells after 7 hr of compound administration, activity expressed as percent of control; format: functional; set-up: concentration or dose not given beside the values
Mus musculus [4] = test: Percentage inhibition of LTB4 after 6 hr at dose 6 mg/kg in mouse; format: functional
Mus musculus [5] = test: Maximum inhibition of LTB4 at dose 6 mg/kg in mouse; format: functional
Mus musculus [6] = organism: Mus musculus; test: Inhibition of Leukotriene formation in mouse adoptive peritoneal anaphylaxis assay ex vivo; format: functional
Mus musculus [7] = organism: Mus musculus; test: Compound was tested to inhibit Leukotriene formation in A-23187-stimulated mouse whole blood using […] ex vivo; format: functional
Homo sapiens [8] = organism: Homo sapiens; test: Compound was tested to inhibit Leukotriene formation in A-23187-stimulated human whole blood using LTB4 specific RIA in vitro; format: functional
How it was run: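 Human whole blood stimulated with A23187; LTB4 measured by specific radioimmunoassay. IC50 with 95% confidence limits from linear regression.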

Homo sapiens [9] = organism: Homo sapiens; test: Glucuronidation rates in human liver microsomes; format: functional
How it was run: (§1)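 Liver microsomes (fresh male CD-1 mouse >10 weeks, or frozen human donor) at 0.25–1.0 mg/mL protein. Incubated with 2.5 mM substrate, 15 mM [14C]UDP-glucuronic acid, 10 mM MgCl2 and 2% BSA in 100 mM sodium phosphate pH 7.4, at 37 °C for 1–4 h. Stopped with 20% acetonitrile; glucuronide quantified by HPLC. Mean of duplicates.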

Mus musculus [10] = organism: Mus musculus; test: Glucuronidation rates in mouse liver microsomes; format: functional; how it was run: as §1
Mus musculus [11] = organism: Mus musculus; test: Compound was tested to inhibit Leukotriene formation in A-23187-stimulated mouse whole blood using […] ex vivo, activity expressed as percent of control; NS=No Stastistical Significance; format: functional, organism-based
[12] = Mus musculus, Blood, read-out: ED50

**Q.** What does the source list for NC(=O)N(O)C1CCn2c1cc1cc(Oc3ccccc3)ccc12 (stereo not given)?
**A.** IC50 [1]: 520 nM; Activity [2]: -58%

**Q.** With NC(=O)N(O)C1COc2cc(OCc3ccccc3)ccc21 (stereo in doubt; 1a) [listing 1 of 2 here] as the compound, how does the Activity (Mus musculus [3]) read?
**A.** -55%

**Q.** What about the inhibition in vivo at 6 mg/kg (Mus musculus [4]) of the same compound?
**A.** 87%

**Q.** What about the Max inhibition (Mus musculus [5]) of the same compound?
**A.** 91

**Q.** And the ED50 (Mus musculus [6]; Mus musculus)?
**A.** 3.9 mg/kg

**Q.** What about the ED50 (Mus musculus [7]) of the same compound?
**A.** 3.9 mg/kg

**Q.** And the IC50 (Homo sapiens [8])?
**A.** 4.3 µM

**Q.** How did the IC50 [1] turn out when NC(=O)N(O)C1CCCc2cc(-c3ccccc3)ccc21 (stereo not given) was run?
**A.** 3000 nM

**Q.** What about the Activity [2] of the same compound?
**A.** -52%

**Q.** For NC(=O)N(O)C1CCn2c1cc1cc(Cl)ccc12 (stereo not given), which IC50 [1] is on record?
**A.** 1300 nM

**Q.** For NC(=O)N(O)C1CCCc2cc(OCc3ccccc3)ccc21 (stereo in doubt; 3a), which Activity [2] is on record?
**A.** -67%

**Q.** Which results are given for NC(=O)N(O)C1CCn2c1cc1cc(OCc3ccccc3)ccc12 (stereo not given)?
**A.** IC50 [1]: 650 nM; Activity (Mus musculus [3]): -8%; ED50 (Mus musculus [6]): 1.8 mg/kg; Activity [2]: -68%; ED50 (Mus musculus [7]; [12]): 1.8 mg/kg

**Q.** With NC(=O)N(O)C1COc2cc(OCc3ccccc3)ccc21 (stereo in doubt; 1a) [listing 2 of 2 here] as the compound, how does the Activity [2] read?
**A.** -100%

**Q.** How did the Rate of formation (nM (mg of protein)-1) (Homo sapiens [9]) turn out when NC(=O)N(O)C1COc2cc(OCc3ccccc3)ccc21 (single isomer, unassigned; (-)) was run?
**A.** 60.3

**Q.** And the Rate of formation (nM (mg of protein)-1) (Mus musculus [10])?
**A.** 5.9

**Q.** NC(=O)N(O)C1CCn2c1cc1ccccc12 (stereo not given) was tested. Which IC50 [1] did it give?
**A.** 10000 nM

**Q.** And the Activity [2]?
**A.** -74%

**Q.** How did the IC50 [1] turn out when NC(=O)N(O)C1CCc2cc(OCc3ccccc3)ccc21 (stereo in doubt; 2a) was run?
**A.** 780 nM

**Q.** What about the Activity (Mus musculus [3]) of the same compound?
**A.** -31%

**Q.** And the ED50 (Mus musculus [6]; Mus musculus)?
**A.** 4 mg/kg

**Q.** What about the ED50 (Mus musculus [7]; [12]) of the same compound?
**A.** 2.6 mg/kg

**Q.** What does the source list for Cc1c2n(c3ccc(C(C)C)cc13)CCC2N(O)C(N)=O (stereo not given)?
**A.** IC50 [1]: 1700 nM; Activity (Mus musculus [11]): inactive

**Q.** NC(=O)N(O)C1COc2cc(Oc3ccccc3)ccc21 (stereo not given) was tested. Which IC50 [1] did it give?
**A.** 3300 nM

**Q.** And the Activity [2]?
**A.** -56%

**Q.** With COc1ccc2c(c1)CCCC2N(O)C(N)=O (stereo not given) as the compound, how does the IC50 [1] read?
**A.** 48000 nM

**Q.** What about the Activity (Mus musculus [11]) of the same compound?
**A.** inactive

**Q.** Which IC50 [1] does the source give for NC(=O)N(O)C1CCCc2cc(OCc3ccccc3)ccc21 (single isomer, unassigned; (-)) here?
**A.** 1300 nM

**Q.** With NC(=O)N(O)C1CCCc2cc(OCc3ccccc3)ccc21 (single isomer, unassigned; (+)) as the compound, how does the Activity [2] read?
**A.** 28%

**Q.** With NC(=O)N(O)C1CCCc2cc(CCc3ccccc3)ccc21 (stereo not given) as the compound, how does the IC50 [1] read?
**A.** 600 nM

**Q.** What about the Activity (Mus musculus [11]) of the same compound?
**A.** inactive

**Q.** For NC(=O)N(O)C1CCc2cc(OCc3ccccc3)ccc21 (single isomer, unassigned; (+)), which IC50 [1] is on record?
**A.** 880 nM

**Q.** Which Activity [2] does the source give for Cc1c2n(c3ccc(Oc4ccccc4)cc13)CCC2N(O)C(N)=O (stereo not given) here?
**A.** -26%

**Q.** What does the source list for COc1ccc(COc2ccc3c(c2)OCC3N(O)C(N)=O)cc1 (stereo not given)?
**A.** IC50 [1]: 2700 nM; Activity [2]: -73%; ED50 (Mus musculus [7]; [12]): 9.8 mg/kg

**Q.** What does the source list for NC(=O)N(O)C1CCCc2c(Oc3ccccc3)cccc21 (stereo not given)?
**A.** IC50 [1]: 840 nM; Activity [2]: -57%

**Q.** With NC(=O)N(O)C1CCCc2c(OCc3ccccc3)cccc21 (stereo not given) as the compound, how does the IC50 [1] read?
**A.** 910 nM

**Q.** What about the Activity [2] of the same compound?
**A.** -44%
